Consider 18 compounds from ChEMBL document CHEMBL1275300, “Synthesis and antituberculosis activity of some new pyridazine derivatives. Part II” (Eur J Med Chem, 2010).

For the assay, the system named is Mycobacterium tuberculosis. As to the kind of experiment: Antimicrobial activity against Mycobacterium tuberculosis H37Rv ATCC 27294 by microplate alamar blue assay. The format is functional, organism-based. The essentials: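 M. tuberculosis H37Rv (ATCC 27294) grown in BACTEC 12B medium and tested by microplate Alamar Blue assay. Compounds were dissolved in DMSO, diluted with distilled water, and tested as ten 2-fold dilutions. Read-out was fluorescence. IC90 is the concentration giving 90% fluorescence reduction versus controls; IC50 is defined the same way at 50%.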
(Resazurin is reduced to fluorescent resorufin, in cell work by metabolically active cells.)

In brackets after ≈: the same amount, converted by molar mass. Bounds are passed on as bounds.

In general, IC50 refers to the point on the concentration scale where inhibition reaches its midpoint. What is called IC90 is the point of the concentration-response curve where the effect stands at 90%. Lower therefore signals an effect from little substance. In the case of `CCOC(=O)Cn1nc(-c2ccc(C)cc2)ccc1=O`, the IC50 was over 100 µg/mL and the concentration for an effect of 90% (IC90) is over 100 µg/mL.
As to `C=CCn1nc(-c2ccc(Br)cc2)ccc1=O`, 37.8 µg/mL (≈ 130 µM) corresponded to half-maximal inhibition (IC50) and the IC90 was 46.8 µg/mL (≈ 161 µM).
The corresponding values for `C=CCn1nc(-c2ccc(Cl)cc2)ccc1=O` are 36.6 µg/mL (≈ 148 µM) and 61.6 µg/mL (≈ 250 µM).
For `C=CCn1nc(-c2ccc(C)cc2)ccc1=O` the same measures were 60.7 µg/mL (≈ 268 µM) and 76.5 µg/mL (≈ 338 µM).
The corresponding values for `C#CCn1nc(-c2ccc(C)cc2)ccc1=O` are 63.7 µg/mL (≈ 284 µM) and 89.2 µg/mL (≈ 398 µM).
Take `C#CCn1nc(-c2ccc(Cl)cc2)ccc1=O`: the concentration for half-maximal inhibition (IC50) turned out to be 34.7 µg/mL (≈ 142 µM) and the IC90 is over 100 µg/mL.
The corresponding values for `C#CCn1nc(-c2ccc(Br)cc2)ccc1=O` are 97.8 µg/mL (≈ 338 µM) and over 100 µg/mL.
On to `COC(=O)Cn1nc(-c2ccc(Cl)cc2)ccc1=O`, for which inhibition was half-maximal at 94.2 µg/mL (≈ 338 µM) (IC50) and the IC90 was over 100 µg/mL.
The corresponding values for `COC(=O)Cn1nc(-c2ccc(Br)cc2)ccc1=O` are 73.2 µg/mL (≈ 227 µM) and over 100 µg/mL.
For `COC(=O)Cn1nc(-c2ccc(C)cc2)ccc1=O` the same measures were over 100 µg/mL and over 100 µg/mL.
As for `CCOC(=O)Cn1nc(-c2ccc(Cl)cc2)ccc1=O`, the 50% inhibitory concentration (IC50) was over 100 µg/mL and the IC90 is over 100 µg/mL.
`CCOC(=O)Cn1nc(-c2ccc(Br)cc2)ccc1=O`: the half-inhibitory concentration (IC50) is over 100 µg/mL and the IC90 was over 100 µg/mL.
Compound `NC(=O)Cn1nc(-c2ccc(Cl)cc2)ccc1=O` yielded a concentration for half-maximal inhibition (IC50) of over 100 µg/mL and an IC90 of over 100 µg/mL.
The compound `NC(=O)Cn1nc(-c2ccc(Br)cc2)ccc1=O` showed a concentration for half-maximal inhibition (IC50) of over 100 µg/mL and a concentration for an effect of 90% (IC90) of over 100 µg/mL.
The compound `Cc1ccc(-c2ccc(=O)n(CC(N)=O)n2)cc1` registered a 50% inhibitory concentration (IC50) of over 100 µg/mL and a 90% effect concentration (IC90) of over 100 µg/mL.
`CCOC(=O)C(C)n1nc(-c2ccc(Cl)cc2)ccc1=O` (stereo unspecified): the IC50 amounted to 28.6 µg/mL (≈ 93.2 µM) and the 90% effect concentration (IC90) turned out to be 46 µg/mL (≈ 150 µM).
The corresponding values for `CCOC(=O)C(C)n1nc(-c2ccc(Br)cc2)ccc1=O` (stereo unspecified) are 26.8 µg/mL (≈ 76.5 µM) and 47.5 µg/mL (≈ 135 µM).
In turn, `CCOC(=O)C(C)n1nc(-c2ccc(C)cc2)ccc1=O` (stereo unspecified) returned a half-inhibitory concentration (IC50) of 64.9 µg/mL (≈ 227 µM) and an IC90 of 84 µg/mL (≈ 293 µM).
